Source: PubChem (Broad Institute)
This is a sample that favours compounds with a hit; in the whole collection about 3.3% have one here.
DENV2 CPE: protects cells from dengue virus 2 cytopathic effect | DENV2-infected cells, cytopathic effect rescue, plate reader | CPE inhibition, % at 9.99 µM | 350,000 compounds, 1.7% hits | AID 651640; in the data active means CPE inhibition above about 20%, passing the limit was not always enough; tested in BHK-21 cells;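 further: 0% = median of neutral control wells and 100% = median of positive control wells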
PglD inh: inhibitors of Campylobacter jejuni PglD acetyltransferase | 360,000 compounds, 0.098% hits | AID 602405 | inhibition, % at 12.5 µM | purified PglD enzyme, DTNB colorimetric CoA detection; in the data active means inhibition above about 16%, passing the limit was not always enough
E-selectin induc: E-selectin induction on HUVECs | P16581 | HUVEC E-selectin immunofluorescence imaging; normalized: neutral wells 0, TNF-alpha wells 100 | activation, % at 7.58 µM | 260,000 compounds, 0.37% hits;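 active means mean E-selectin-positive cell signal at least 10% of the positive control, reached in at least 60% of replicates, without over 20% cell loss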
Target sequence (P16581 whole entry, looked up): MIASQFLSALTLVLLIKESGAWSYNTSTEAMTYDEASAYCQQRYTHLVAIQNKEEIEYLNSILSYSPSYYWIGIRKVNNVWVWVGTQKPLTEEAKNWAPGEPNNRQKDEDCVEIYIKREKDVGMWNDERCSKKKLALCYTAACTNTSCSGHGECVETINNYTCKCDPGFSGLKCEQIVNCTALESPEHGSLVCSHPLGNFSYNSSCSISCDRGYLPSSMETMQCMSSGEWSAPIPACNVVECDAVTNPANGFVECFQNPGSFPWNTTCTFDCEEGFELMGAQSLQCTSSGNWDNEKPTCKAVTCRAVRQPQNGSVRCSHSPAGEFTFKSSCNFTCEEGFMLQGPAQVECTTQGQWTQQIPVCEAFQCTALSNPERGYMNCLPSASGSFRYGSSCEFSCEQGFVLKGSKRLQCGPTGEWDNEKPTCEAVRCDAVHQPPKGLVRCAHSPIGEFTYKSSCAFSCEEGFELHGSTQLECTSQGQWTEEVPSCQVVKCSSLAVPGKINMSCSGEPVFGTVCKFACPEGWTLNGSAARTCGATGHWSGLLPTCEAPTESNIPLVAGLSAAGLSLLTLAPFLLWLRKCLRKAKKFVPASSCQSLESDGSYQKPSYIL
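Read-out: % PE-positive cells | Test system: HUVEC | Doses: One compound dose added by pin transfer | Buffer or medium: EGM-2 over gelatin coat | Signal: Immunofluorescence imaging | Benchmarks: TNF-alpha, DMSO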
XiGFP reactiv: activators of X-chromosome reactivation in mouse fibroblasts; XiGFP mouse fibroblasts, % GFP-positive cells imaging, 3 d; cells co-treated with 5-aza-dC sensitizer; scaled so ellipticine positive control = 100%; 360,000 compounds, 0.055% hits; activation, % at 7.58 µM;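 active means mean normalized replicate activation at least 10% and every replicate at or above 10%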;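 further: 0% = median of on-plate neutral control wells and 100% = ellipticine 6 µM median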
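System: 68-5-11 XiGFP fibroblast line | Buffer or medium: DMEM containing 5-aza-dC | Compound: Single point | Times: Compounds 3 days, fix/stain 15 min at room temperature | Benchmarks: Positive control ellipticine, 6 µM final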
FGF22 binding: FGF22 (human) thermal shift binding. Q9HCT0. recombinant FGF22 thermal shift, SYPRO orange fluorescence; percent of sucrose octasulfate shift, DMSO zero. activity (Tm shift, normalised), % at 9.99 µM. 340,000 compounds, 1.5% hits. AID 651658;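 active means mean Tm shift, scaled 0 neutral to 100 positive control, at about 1.3% or above, every replicate too, limit read from the data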
C2C12 statin: suppressors of simvastatin-induced myotoxicity in C2C12 myotubes | 330,000 compounds, 0.78% hits | ATP luminescence, 48 h; scaled: DMSO 0, geranylgeraniol control 100 | AID 602340 | rescue of ATP level, % at 7.49 µM;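 active means mean ATP rescue above about 67%, or every replicate alone reaching that limit, limit read from the data, passing the limit was not always enough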;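 further: myotubes were challenged with 10 µM simvastatin during compound exposure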
Starred values were filed as active, the others as inactive; ? = inconclusive; / = no result given.

SMILES | DENV2 CPE | PglD inh | E-selectin induc | XiGFP reactiv | FGF22 binding | C2C12 statin
CO[C@H]1CN(C)C(=O)c2cc(NC(=O)C3CCOCC3)ccc2OC[C@H](C)N(C(=O)c2ccccc2)C[C@H]1C | / | / | -0.2 | 0.3 | / | -3.4
C[C@H](CO)N1C[C@H](C)[C@H](CN(C)Cc2ccc(C(=O)Nc3ccccc3N)cc2)Oc2ccc(NC(=O)Nc3ccccc3)cc2C1=O | -8.7 | 3.1 | 4.6 | 0.1 | 0.0 | 15.6
CCCCCc1ccc(-c2nnc(N)s2)cc1 | / | / | -0.1 | 0.0 | 43.2* | -2.4
CC(C)C#Cc1ccc2c(c1)O[C@@H](CN(C)Cc1cccnc1)[C@H](C)CN([C@@H](C)CO)S2(=O)=O | -14.1 | 1.7 | 0.2 | -1.2 | 0.0 | -160.3
C[C@H](O)C#Cc1cnc2c(c1)C(=O)N([C@H](C)CO)C[C@H](C)[C@H](CN(C)C(=O)CC1CC1)O2 | -3.1 | 2.6 | -0.9 | 0.6 | -0.1 | -0.2
Cc1ccc(NC(=O)C2CCCN(S(=O)(=O)c3cccs3)C2)cc1 (stereo not given) | / | 1.2 | / | / | / | 77.6*
C[C@@H]1CN([C@H](C)CO)C(=O)c2cc(NS(=O)(=O)c3cn(C)cn3)ccc2O[C@@H]1CN(C)Cc1ccc(C(F)(F)F)cc1 | -4.5 | 2.7 | 0.1 | 0.0 | 0.1 | 28.6
CCCCNC(=O)c1cc2nc3c(c(C(F)(F)F)n2n1)CCc1ccccc1-3 | / | -1.4 | / | / | / | 75.8*
COc1ccc(S(=O)(=O)N(C)C[C@H]2Oc3c(NC(=O)Nc4ccccc4)cccc3C(=O)N([C@H](C)CO)C[C@H]2C)cc1 | / | / | / | / | / | 77.6*
CC(=O)N1[C@H](CO)[C@H](c2ccccc2)[C@H]1CNC(=O)c1ccncc1 | 20.5* | / | 0.2 | -0.1 | / | /
CCOc1ccc(CN(C)CC(=O)Nc2cc(C)c(C)cc2[N+](=O)[O-])cc1 | ? | 0.3 | -0.1 | 0.0 | 43.1* | -1.6
O=C(c1cccnc1)N1N=C(C2CC2)CC1(O)C(F)(F)F (stereo not given) | -8.2 | 17.5 | / | 0.5 | 44.1* | 6.0
CC(=O)OC12CC3CC(C1)C(=NO)C(C3)C2 | / | 0.5 | / | / | / | 93.8*
C[C@H](CO)N1C[C@H](C)[C@H](CN(C)C(=O)Nc2cccc3ccccc23)OCCCC[C@H](C)Oc2ccc(NS(=O)(=O)c3ccc(Cl)cc3)cc2C1=O | 9.2 | 10.0 | / | -0.1 | -0.2 | 135.2*
Cc1noc(C)c1COc1ccccc1C(=O)N1CCN(S(=O)(=O)c2ccc(F)c(F)c2)CC1 | -7.4 | -0.2 | 94.1* | 0.0 | -0.1 | -13.4
C[C@H](CO)N1C[C@H](C)[C@@H](CN(C)S(=O)(=O)c2cn(C)cn2)Oc2ccc(N(C)C)cc2C1=O | -8.4 | 1.9 | 33.3* | 0.3 | -0.1 | -7.5
Cc1ccc(NC(=O)CCCSc2nc3ccccc3[nH]2)cc1 | -3.8 | / | / | 0.3 | 0.2 | /
COc1ccc(S(=O)(=O)NNC(=O)c2ccccc2-n2cccc2)cc1 | 2.3 | 0.5 | / | 0.0 | 42.9* | 112.0*
COC(=O)C[C@H]1CC[C@H]2[C@@H](COc3ccc(NC(=O)Nc4ccc(Cl)cc4)cc3C(=O)N2C)O1 | 3.0 | -7.4 | 0.1 | 0.2 | 0.0 | 2.0
CC(=O)Nc1cccc(C(=O)OCc2ccc([N+](=O)[O-])cc2)c1 | -8.2 | / | / | 0.0 | 43.2* | /
COC(=O)c1ccccc1NC(=O)CNc1cc(OC)c(OC)cc1C | 1.2 | / | / | 0.0 | -0.9 | /
CCN1CCN(CC(=O)c2cc(Cl)ccc2Cl)CC1 | -4.8 | / | 2.1 | 0.2 | 43.2* | /
O=C1NCCOCn2nncc2CC[C@H]1Cc1ccc(Cl)cc1 | / | / | / | 0.1 | / | /
CN(C)C(=O)c1cccc(-c2ccccc2[C@H]2[C@@H](CO)N(C(=O)C3CC3)[C@H]2C#N)c1 | 1.3 | / | 0.0 | 0.3 | -0.1 | /
CCC(=O)Nc1ccc2c(c1)C(=O)N(C)[C@@H]1CC[C@@H](CC(=O)NC3Cc4ccccc4C3)O[C@@H]1CO2 | 30.4* | 7.8 | 0.0 | 0.3 | 0.3 | -18.4
SMILES | DENV2 CPE | PglD inh | E-selectin induc | XiGFP reactiv | FGF22 binding | C2C12 statin
CN(C)N1C(N)=C(C#N)C(c2ccc(F)cc2)C2=C1CCCC2=O (stereo not given) | -5.8 | 0.9 | 0.0 | 0.1 | 0.0 | -17.7
C[C@@H]1CCCCO[C@H](CN(C)CC2CCCCC2)[C@H](C)CN([C@@H](C)CO)C(=O)c2cc(NC(=O)Nc3cccc4ccccc34)ccc2O1 | 11.0 | 7.7 | 2.1 | -1.1 | -0.5 | /
C[C@@H]1CN([C@@H](C)CO)C(=O)Cc2cc(NS(C)(=O)=O)ccc2O[C@H]1CN(C)Cc1ccc(C(F)(F)F)cc1 | 20.0* | -2.9 | 0.2 | -0.4 | / | -18.0
O=C(NC(=S)Nc1cccc2cc(O)ccc12)c1ccco1 | 44.5* | 1.3 | 11.8 | 0.3 | -0.2 | 2.8
COc1cccc(CN2[C@@H](CO)[C@H](c3ccccc3)C23CN(C(=O)C2CCCC2)C3)c1 | 1.1 | / | / | -0.1 | / | /
C[C@@H]1CN([C@@H](C)CO)C(=O)c2cccc(NS(=O)(=O)c3ccc(Cl)cc3)c2O[C@@H]1CN(C)C(=O)Nc1ccc(C(F)(F)F)cc1 | / | / | -0.1 | 0.0 | / | /
COc1ccc(CCNC(=O)CN(c2cc([N+](=O)[O-])ccc2OC)S(C)(=O)=O)cc1 | -7.9 | / | -0.3 | 0.0 | 43.5* | /
COc1ccc(OC)c(NC(=O)N2CCCc3ccccc32)c1 | 6.5 | 4.8 | / | 0.0 | 0.0 | 9.6
CCCNC(=O)N1[C@@H]2c3ccc(-c4cccc(F)c4)c(=O)n3C[C@H]1[C@H](CO)[C@H]2C(=O)NC1CCC1 | -7.2 | / | -0.1 | 0.0 | / | /
O=C(CN1CCOCC1)N1CCCCN2[C@H](CO)[C@@H](c3ccc(-c4ccccc4)cc3)[C@H]2C1 | 54.4* | 10.0 | 1.2 | 0.4 | 0.0 | 12.8
CN1[C@@H]2Cn3c(ccc(-c4ccccc4)c3=O)[C@H]1[C@@H](C(=O)NCCc1ccccc1)[C@@H]2CO | ? | 3.8 | 0.1 | 0.4 | / | -24.7
COc1ccc(NC(=O)N(C)C[C@H]2OCCCC[C@H](C)Oc3ccc(NS(=O)(=O)c4ccc(Cl)cc4)cc3C(=O)N([C@@H](C)CO)C[C@@H]2C)cc1 | ? | -5.3 | 3.0 | 0.0 | -0.2 | /
C[C@H]1CN([C@@H](C)CO)C(=O)c2cc(Br)cnc2O[C@@H]1CN(C)C(=O)CN(C)C | -9.0 | 1.3 | 0.7 | 0.1 | 0.3 | -3.9
